Measured values: ChEMBL document CHEMBL1125461, “Analogues of platelet activating factor. 6. Mono- and bis-aryl phosphate antagonists of platelet activating factor” (J Med Chem, 1992)

Assays:
Type in all cases: functional
Oryctolagus cuniculus [1] = organism: Oryctolagus cuniculus; test: Compound was tested for its ability to inhibit PAF induced platelet aggregation in rabbit at a dose of 10 uM
Mus musculus [2] = test: Compound was tested for protecting PAF-induced lethality in mouse at a dose of 0.5 mg/kg (Out of 41)
Procedure, shortened: (§1)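 Female Swiss-Webster mice (20–25 g) were dosed ip with compound in saline at 10 mL/kg, and controls got saline alone. Thirty minutes later, racemic C16-PAF in saline was given as an iv tail-vein bolus at 10 mL/kg (75–150 µg/kg PAF). Survival was checked at 1.5 h and was recorded as dead/total.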

Mus musculus [3] = test: Compound was tested for protecting PAF-induced lethality in mouse at a dose of 0.5 mg/kg (Out of 9); procedure, shortened: as §1
Mus musculus [4] = test: Compound was tested for protecting PAF-induced lethality in mouse at a dose of 0.5 mg/kg (Out of 38); procedure, shortened: as §1
Oryctolagus cuniculus [5] = test: Compound was tested for protecting PAF-induced lethality in rabbit at a dose of 3 mg/kg (Out of 2)
Mus musculus [6] = test: Compound was tested for protecting PAF-induced lethality in mouse at a dose of 2.5 mg/kg (Out of 10); procedure, shortened: as §1
Mus musculus [7] = test: Compound was tested for protecting PAF-induced lethality in mouse at a dose of 1.25 mg/kg (Out of 10); procedure, shortened: as §1
Oryctolagus cuniculus [8] = test: Compound was tested for protecting PAF-induced lethality in rabbit at a dose of 2.5 mg/kg (Out of 2)
Procedure, shortened: (§2)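 Rabbits got compound iv 15 min before an iv challenge of L-C16-PAF at 150 µg/kg, made from a methanol stock diluted in saline. Controls were saline-treated. Survival was checked at 1 h and was recorded as dead/total.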

Mus musculus [9] = test: Compound was tested for protecting PAF-induced lethality in mouse at a dose of 1 mg/kg (Out of 10); procedure, shortened: as §1
Mus musculus [10] = test: Compound was tested for protecting PAF-induced lethality in mouse at a dose of 0.5 mg/kg (Out of 11); procedure, shortened: as §1
Oryctolagus cuniculus [11] = test: Compound was tested for protecting PAF-induced lethality in rabbit at a dose of 2.5 mg/kg (Out of 4); procedure, shortened: as §2
Mus musculus [12] = test: Compound was tested for protecting PAF-induced lethality in mouse at a dose of 0.5 mg/kg (Out of 830); procedure, shortened: as §1
Oryctolagus cuniculus [13] = test: Compound was tested for protecting PAF-induced lethality in rabbit at a dose of 5 mg/kg (Out of 5); procedure, shortened: as §2
Oryctolagus cuniculus [14] = test: Compound was tested for protecting PAF-induced lethality in rabbit at a dose of 1 mg/kg (Out of 11); procedure, shortened: as §2
Mus musculus [15] = test: Compound was tested for protecting PAF-induced lethality in mouse at a dose of 1 mg/kg (Out of 74); procedure, shortened: as §1
Oryctolagus cuniculus [16] = test: Compound was tested for protecting PAF-induced lethality in rabbit at a dose of 5 mg/kg (Out of 3); procedure, shortened: as §2
Oryctolagus cuniculus [17] = test: Compound was tested for protecting PAF-induced lethality in rabbit at a dose of 10 mg/kg (Out of 5); procedure, shortened: as §2
Oryctolagus cuniculus [18] = test: Compound was tested for protecting PAF-induced lethality in rabbit at a dose of 1 mg/kg (Out of 3); procedure, shortened: as §2
Mus musculus [19] = test: Compound was tested for protecting PAF-induced lethality in mouse at a dose of 0.5 mg/kg (Out of 220); procedure, shortened: as §1
Mus musculus [20] = test: Compound was tested for protecting PAF-induced lethality in mouse at a dose of 1 mg/kg (Out of 88); procedure, shortened: as §1
Oryctolagus cuniculus [21] = test: Compound was tested for protecting PAF-induced lethality in rabbit at a dose of 1 mg/kg (Out of 2); procedure, shortened: as §2
Oryctolagus cuniculus [22] = test: Compound was tested for protecting PAF-induced lethality in rabbit at a dose of 10 mg/kg (Out of 2); procedure, shortened: as §2
Mus musculus [23] = test: Compound was tested for protecting PAF-induced lethality in mouse at a dose of 10 mg/kg (Out of 12); procedure, shortened: as §1
Mus musculus [24] = test: Compound was tested for protecting PAF-induced lethality in mouse at a dose of 0.5 mg/kg (Out of 49); procedure, shortened: as §1
Mus musculus [25] = test: Compound was tested for protecting PAF-induced lethality in mouse at a dose of 2.5 mg/kg (Out of 16); procedure, shortened: as §1
Mus musculus [26] = test: Compound was tested for protecting PAF-induced lethality in mouse at a dose of 0.5 mg/kg (Out of 10); procedure, shortened: as §1
Mus musculus [27] = test: Compound was tested for protecting PAF-induced lethality in mouse at a dose of 1 mg/kg (Out of 12); procedure, shortened: as §1
Mus musculus [28] = test: Compound was tested for protecting PAF-induced lethality in mouse at a dose of 10 mg/kg (Out of 13); procedure, shortened: as §1
Oryctolagus cuniculus [29] = organism: Oryctolagus cuniculus; test: Compound was tested for its ability to inhibit PAF induced platelet aggregation in rabbit at a dose of 50 uM
Oryctolagus cuniculus [30] = organism: Oryctolagus cuniculus; test: Compound was tested for its ability to inhibit PAF induced platelet aggregation in rabbit (No inhibition observed at a compound concentration up to 10 uM)
Mus musculus [31] = test: Compound was tested for protecting PAF-induced lethality in mouse at a dose of 10 mg/kg (Out of 10); procedure, shortened: as §1
Mus musculus [32] = test: Compound was tested for protecting PAF-induced lethality in mouse at a dose of 0.5 mg/kg (Out of 23); procedure, shortened: as §1

**Q.** `CCCCCCCCCCCCCCCCOCC(COP(=O)(O)Oc1cccc(C/N=C(\S)Nc2ccccc2)c1)OC` (stereo not drawn) was tested. Which Inhibition (Oryctolagus cuniculus [1]) did it give?
**A.** 22%

**Q.** How did the Lethality (Mus musculus [2]) turn out when `CCCCCCCCCCCCCCOc1ccc(OP(=O)([O-])Oc2cccc(C[n+]3csc(C)c3)c2)c(OC)c1` was run?
**A.** 16 dead/total

**Q.** How did the Lethality (Mus musculus [3]) turn out when `CCCCCCCCCCCCCCOc1cccc(OP(=O)([O-])Oc2cccc(C[n+]3ccsc3)c2)c1OC` was run?
**A.** 4 dead/total

**Q.** For `CCCCCCCCCCCCCCOc1cccc(OP(=O)([O-])Oc2cccc(C[n+]3csc(C)c3)c2)c1C(C)=O`, which Lethality (Mus musculus [4]) is on record?
**A.** 18 dead/total

**Q.** For `CCCCCCCCCCCCOc1cccc(OCC(COP(=O)([O-])Oc2cccc(C[n+]3csc(C)c3)c2)OC)c1` (stereo not drawn), which Lethality (Oryctolagus cuniculus [5]) is on record?
**A.** 1 dead/total

**Q.** Which Lethality (Mus musculus [6]) does the source give for `CCCCCCCCCCCCCCCCCCNC(=O)OCC(COP(=O)([O-])Oc1ccccc1C[n+]1ccsc1)OC` (stereo not drawn) here?
**A.** 0 dead/total

**Q.** What does the source list for `CCCCCCCCCCCCCCCCOCC(COP(=O)([O-])Oc1cccc(C[n+]2ccsc2)c1)OC` (stereo not drawn)?
**A.** Lethality (Mus musculus [7]): 2 dead/total; Lethality (Oryctolagus cuniculus [8]): 1 dead/total

**Q.** With `CCCCCCCCCCCCCCOc1cccc(OP(=O)([O-])Oc2cccc(C[n+]3ccsc3)c2)c1C(=O)OC` as the molecule, how does the Lethality (Mus musculus [9]) read?
**A.** 5 dead/total

**Q.** What about the Lethality (Mus musculus [10]) of the same molecule?
**A.** 11 dead/total

**Q.** For `CCCCCCCCCCCCCCOc1cccc(OP(=O)([O-])Oc2cccc(C[n+]3csc(C)c3)c2)c1C(=O)OC`, which Lethality (Oryctolagus cuniculus [11]) is on record?
**A.** 0 dead/total

**Q.** And the Lethality (Mus musculus [12])?
**A.** 165 dead/total

**Q.** And the Lethality (Oryctolagus cuniculus [13])?
**A.** 0 dead/total

**Q.** What about the Lethality (Oryctolagus cuniculus [14]) of the same molecule?
**A.** 6 dead/total

**Q.** What about the Lethality (Mus musculus [9]) of the same molecule?
**A.** 3 dead/total

**Q.** For `CCCCCCCCCCCCOc1cccc(OCC(COP(=O)([O-])Oc2cccc(C[n+]3ccsc3)c2)OC)c1C` (stereo not drawn), which Lethality (Mus musculus [10]) is on record?
**A.** 1 dead/total

**Q.** With `CCCCCCCCCCCCCCCCOCC(COP(=O)([O-])Oc1ccccc1C[n+]1ccsc1)OC` (stereo not drawn) as the molecule, how does the Lethality (Oryctolagus cuniculus [8]) read?
**A.** 1 dead/total

**Q.** Which results are given for `CCCCCCCCCCCCCCOc1cccc(OP(=O)([O-])Oc2cccc(C[n+]3csc(C)c3)c2)c1OC`?
**A.** Lethality (Mus musculus [15]): 40 dead/total; Lethality (Oryctolagus cuniculus [16]): 1 dead/total; Lethality (Oryctolagus cuniculus [17]): 0 dead/total; Lethality (Oryctolagus cuniculus [18]): 2 dead/total; Lethality (Mus musculus [19]): 80 dead/total; Lethality (Mus musculus [20]): 24 dead/total

**Q.** How did the Lethality (Oryctolagus cuniculus [21]) turn out when `CCCCCCCCCCCCOc1cccc(OCC(COP(=O)([O-])Oc2cccc(C[n+]3csc(C)c3)c2)OCC)c1C` (stereo not drawn) was run?
**A.** 1 dead/total

**Q.** And the Lethality (Oryctolagus cuniculus [22])?
**A.** 0 dead/total

**Q.** What about the Lethality (Mus musculus [23]) of the same molecule?
**A.** 6 dead/total

**Q.** And the Lethality (Oryctolagus cuniculus [8])?
**A.** 1 dead/total

**Q.** And the Lethality (Mus musculus [24])?
**A.** 23 dead/total

**Q.** And the Lethality (Mus musculus [25])?
**A.** 0 dead/total

**Q.** How did the Lethality (Oryctolagus cuniculus [8]) turn out when `CCCCCCCCCCCCCCc1cccc(OCC(COP(=O)([O-])Oc2cccc(C[n+]3ccsc3)c2)OC)c1` (stereo not drawn) was run?
**A.** 1 dead/total

**Q.** And the Lethality (Mus musculus [26])?
**A.** 0 dead/total

**Q.** What does the source list for `CCCCCCCCCCCCCCOc1cccc(OP(=O)([O-])Oc2cccc(C[n+]3c(C)sc(C)c3C)c2)c1OC`?
**A.** Lethality (Mus musculus [27]): 9 dead/total; Lethality (Mus musculus [28]): 6 dead/total

**Q.** What does the source list for `CCCCCCCCCCCCCCCCOCC(COP(=O)([O-])Oc1cccc(C[n+]2csc(C)c2)c1)OC` (stereo not drawn)?
**A.** Lethality (Mus musculus [7]): 4 dead/total; Lethality (Oryctolagus cuniculus [8]): 1 dead/total

**Q.** With `CCCCCCCCCCCCOc1cc(OP(=O)([O-])Oc2cccc(C[n+]3ccsc3)c2)c(C(C)(C)C)cc1C(C)(C)C` as the molecule, how does the Lethality (Oryctolagus cuniculus [8]) read?
**A.** 2 dead/total

**Q.** What about the Inhibition (Oryctolagus cuniculus [29]) of the same molecule?
**A.** 15%

**Q.** How did the IC50 (Oryctolagus cuniculus [30]) turn out when `CCCCCCCCCCCCCCOc1cccc(OP(=O)([O-])Oc2cccc(CC[n+]3csc(C)c3)c2)c1OC` was run?
**A.** Not Active

**Q.** For `CCCCCCCCCCCCCCOc1ccc(C(=O)c2ccccc2)c(OP(=O)([O-])Oc2cccc(C[n+]3csc(C)c3)c2)c1`, which Lethality (Mus musculus [31]) is on record?
**A.** 0 dead/total

**Q.** What about the Lethality (Mus musculus [9]) of the same molecule?
**A.** 3 dead/total

**Q.** How did the Lethality (Oryctolagus cuniculus [8]) turn out when `CCCCCCCCCCCCOc1cc(C(C)(C)C)c(OP(=O)([O-])Oc2cccc(C[n+]3csc(C)c3)c2)cc1C(C)(C)C` was run?
**A.** 0 dead/total

**Q.** `CCCCCCCCCCCCCCOc1cccc(OP(=O)([O-])Oc2cccc(C[N+]3=CN=CC3)c2)c1OC` was tested. Which Inhibition (Oryctolagus cuniculus [29]) did it give?
**A.** 12%

**Q.** Which Lethality (Mus musculus [32]) does the source give for `CCCCCCCCCCCCCCOc1ccc(OP(=O)([O-])Oc2cccc(C[n+]3csc(C)c3)c2)c(C(C)=O)c1` here?
**A.** 6 dead/total
